Experimental data published in ChEMBL document CHEMBL1155439, “Transient receptor potential ankyrin 1 (TRPA1) channel as emerging target for novel analgesics and anti-inflammatory agents” (J Med Chem, 2010).

target: T1, Transient receptor potential cation channel subfamily A member 1 (Rattus norvegicus, UniProt Q6RI86); assay: Agonist activity at TRPA1 channel in rat DRG neurons assessed as increase in intracellular calcium influx; type: functional, cell-based
T1 sequence (Q6RI86 whole entry): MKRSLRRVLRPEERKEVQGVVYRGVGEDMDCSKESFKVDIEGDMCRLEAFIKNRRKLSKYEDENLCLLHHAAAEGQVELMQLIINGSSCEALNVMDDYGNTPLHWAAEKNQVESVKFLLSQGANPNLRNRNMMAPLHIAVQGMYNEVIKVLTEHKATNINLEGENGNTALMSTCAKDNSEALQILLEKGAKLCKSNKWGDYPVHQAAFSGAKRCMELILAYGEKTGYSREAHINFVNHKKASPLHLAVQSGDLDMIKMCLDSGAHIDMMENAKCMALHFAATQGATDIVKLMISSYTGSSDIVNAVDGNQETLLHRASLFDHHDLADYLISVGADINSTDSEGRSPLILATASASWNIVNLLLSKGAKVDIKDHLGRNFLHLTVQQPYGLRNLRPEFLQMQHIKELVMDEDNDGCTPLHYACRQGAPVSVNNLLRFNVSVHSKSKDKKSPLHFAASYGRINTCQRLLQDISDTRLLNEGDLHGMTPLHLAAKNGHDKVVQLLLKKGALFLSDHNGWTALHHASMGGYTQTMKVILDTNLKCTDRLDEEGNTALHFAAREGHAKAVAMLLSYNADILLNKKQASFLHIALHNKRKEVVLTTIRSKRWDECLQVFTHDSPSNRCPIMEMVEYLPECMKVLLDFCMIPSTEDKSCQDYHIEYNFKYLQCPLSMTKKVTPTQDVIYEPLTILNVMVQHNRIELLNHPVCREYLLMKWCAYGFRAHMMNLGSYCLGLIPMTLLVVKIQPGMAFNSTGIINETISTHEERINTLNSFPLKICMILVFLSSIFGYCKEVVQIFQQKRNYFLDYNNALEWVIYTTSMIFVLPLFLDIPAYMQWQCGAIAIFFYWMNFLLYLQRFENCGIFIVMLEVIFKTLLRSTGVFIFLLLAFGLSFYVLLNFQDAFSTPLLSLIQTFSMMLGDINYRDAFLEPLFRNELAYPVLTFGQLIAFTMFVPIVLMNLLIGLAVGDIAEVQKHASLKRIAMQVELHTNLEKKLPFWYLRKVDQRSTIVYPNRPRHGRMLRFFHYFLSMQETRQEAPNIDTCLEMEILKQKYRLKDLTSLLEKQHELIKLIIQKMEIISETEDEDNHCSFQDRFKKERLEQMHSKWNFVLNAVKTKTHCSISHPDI

With CCCCCC(O)/C=C/C=O (stereo not given) [4-HYDROXYNON-2-ENAL] as the molecule, how does the EC50 read?
Its EC50 is 19.9 µM.

How did the EC50 turn out when CCCCCc1cc(O)c2c(c1)OC(C)(CCC=C(C)C)C=C2 (stereo not given) [CANNABICHROMENE] was run?
Its EC50 is 34.3 µM.

target: T2, Transient receptor potential cation channel subfamily A member 1 (Homo sapiens, UniProt O75762); assay: Activation of TRPA1 channel expressed in CHO cells assessed as increase in intracellular calcium levels; type: cell-based
T2 sequence (O75762 whole entry): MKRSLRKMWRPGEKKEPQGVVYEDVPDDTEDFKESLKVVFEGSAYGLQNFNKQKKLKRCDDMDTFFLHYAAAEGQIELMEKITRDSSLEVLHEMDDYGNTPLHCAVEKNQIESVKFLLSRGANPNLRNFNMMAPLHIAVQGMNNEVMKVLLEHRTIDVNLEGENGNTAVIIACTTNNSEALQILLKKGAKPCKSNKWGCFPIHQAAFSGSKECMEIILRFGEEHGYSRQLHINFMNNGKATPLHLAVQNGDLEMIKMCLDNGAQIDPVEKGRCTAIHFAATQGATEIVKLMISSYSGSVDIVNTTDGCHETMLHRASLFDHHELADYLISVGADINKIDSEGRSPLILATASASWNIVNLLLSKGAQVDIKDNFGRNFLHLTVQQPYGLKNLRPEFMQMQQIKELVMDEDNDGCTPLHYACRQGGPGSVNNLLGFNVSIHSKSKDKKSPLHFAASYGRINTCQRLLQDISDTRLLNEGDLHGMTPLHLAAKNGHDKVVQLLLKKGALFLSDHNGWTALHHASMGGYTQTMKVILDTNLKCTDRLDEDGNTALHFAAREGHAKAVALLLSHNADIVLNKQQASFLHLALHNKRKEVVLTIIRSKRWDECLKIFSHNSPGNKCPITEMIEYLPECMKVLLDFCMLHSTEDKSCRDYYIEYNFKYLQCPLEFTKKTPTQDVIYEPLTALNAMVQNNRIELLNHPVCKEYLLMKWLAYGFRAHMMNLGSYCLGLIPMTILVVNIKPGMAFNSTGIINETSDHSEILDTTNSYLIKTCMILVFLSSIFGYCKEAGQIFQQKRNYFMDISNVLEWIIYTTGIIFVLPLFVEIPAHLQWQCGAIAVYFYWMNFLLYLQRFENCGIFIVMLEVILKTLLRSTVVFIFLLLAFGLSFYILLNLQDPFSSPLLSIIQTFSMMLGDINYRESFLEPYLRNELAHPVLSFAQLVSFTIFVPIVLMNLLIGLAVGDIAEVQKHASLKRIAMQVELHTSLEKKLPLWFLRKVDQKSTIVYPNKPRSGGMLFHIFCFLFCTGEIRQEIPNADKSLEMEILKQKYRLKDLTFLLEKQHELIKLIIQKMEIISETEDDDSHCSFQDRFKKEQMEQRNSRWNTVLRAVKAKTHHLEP

With O=C/C=C/c1ccccc1 as the molecule, how does the EC50 read?
Its EC50 is 6.5 µM.

target: T2, Transient receptor potential cation channel subfamily A member 1; assay: Agonist activity at human TRPA1 channel expressed in HEK293 cells assessed as increase in membrane currents; type: functional, cell-based

With O=C1/C(=C/c2nccs2)c2ccccc2N1Cc1ccccc1 as the molecule, how does the EC50 read?
Its EC50 is 5.65 µM.

With CCC(CC)CN1C(=O)/C(=C/C(=O)N2CCOCC2)c2cccc(F)c21 as the molecule, how does the EC50 read?
The EC50 was 1.29 µM.

With NC(=O)/C=C1/C(=O)N(CC2CCCC2)c2c(F)cccc21 as the molecule, how does the EC50 read?
The EC50 was 0.66 µM.

How did the EC50 turn out when CC(C)CN1C(=O)/C(=C/C(=O)O)c2cccc(F)c21 was run?
Its EC50 is 0.83 µM.

COC(=O)c1cccc(CN2C(=O)/C(=C/C(N)=O)c3ccccc32)c1 was tested. Which EC50 did it give?
The EC50 was 1.2 µM.

With O=C(O)/C=C1/C(=O)N(CC2CCCC2)c2c(F)cccc21 as the molecule, how does the EC50 read?
Its EC50 is 0.51 µM.

For CN(C)C(=O)/C=C1/C(=O)N(CC2CCCC2)c2c(F)cccc21, which EC50 is on record?
The EC50 was 3.76 µM.

CC(C)CN1C(=O)/C(=C/C(=O)O)c2cccc(Cl)c21 was tested. Which EC50 did it give?
Its EC50 is 0.61 µM.

Which EC50 does the source give for O=C(O)/C=C1/C(=O)N(CC2CCCC2)c2ccccc21 here?
Its EC50 is 3 µM.

How did the EC50 turn out when O=C(O)/C=C1/C(=O)N(CC2CCCCC2)c2ccccc21 was run?
The EC50 was 4.4 µM.

Which EC50 does the source give for O=C(O)/C=C1/C(=O)N(Cc2ccccc2)c2ccc(F)cc21 here?
Its EC50 is 4.45 µM.

O=C(O)/C=C1/C(=O)N(CC2CCC2)c2c(F)cccc21 was tested. Which EC50 did it give?
The EC50 was 1.16 µM.

For CC(C)CN1C(=O)/C(=C/C(=O)O)c2cc(F)ccc21, which EC50 is on record?
Its EC50 is 4.63 µM.

target: T2, Transient receptor potential cation channel subfamily A member 1; assay: Agonist activity at human TRPA1 channel expressed in HEK293 cells assessed as increase in intracellular calcium influx; type: functional, cell-based

Which EC50 does the source give for Cc1ccc(N=C=O)cc1N=C=O [TOLUENE DIISOCYANATE] here?
The EC50 was 10 µM.

With Cc1ccc(C(C)C)cc1O [CARVACROL] as the molecule, how does the EC50 read?
Its EC50 is 7 µM.

Which EC50 does the source give for CC1(C)C[C@H]2C=C(C=O)[C@]3(C=O)C[C@]3(C)[C@H]2C1 [ISOVELLERAL] here?
The EC50 was 0.59 µM.

Which EC50 does the source give for O=C1NC(c2cccc([N+](=O)[O-])c2)=CCN1c1ccccc1O [ICILLIN] here?
Its EC50 is 100 µM.

How did the EC50 turn out when NC(=O)c1cccc(-c2cccc(OC(=O)NC3CCCCC3)c2)c1 [URB-597] was run?
Its EC50 is 24.5 µM.

target: T2, Transient receptor potential cation channel subfamily A member 1; assay: Activation of TRPA1 channel
Method in brief: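 Cell lines transfected with TRPA1 and loaded with a calcium-sensitive dye, read on FLIPR. Calcium influx is counted as the change in fluorescence above background. Each material was tested by preincubation or by direct addition. Calcium counts are expressed as a percentage of the control calcium count.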

For CN1CCC[C@H]1c1cccnc1 [NICOTINE], which EC50 is on record?
Its EC50 is 17 µM.

How did the EC50 turn out when CCCCC[C@H](O)/C=C/[C@H]1C=CC(=O)[C@@H]1CCCCCCC(=O)O [PROSTAGLANDIN A1] was run?
The EC50 was 15.1 µM.

How did the EC50 turn out when S=C=NCc1ccccc1 [BENZYL ISOTHIOCYANATE] was run?
The EC50 was 0.319 µM.

Which EC50 does the source give for S=C=NCCc1ccccc1 [PHENETHYLISOTHIOCYANATE] here?
The EC50 was 10 µM.

Which EC50 does the source give for C/C=C/C=C/C=C\CC/C=C/C(=O)NCC(C)(C)O here?
Its EC50 is 6.6 µM.

With C=CC=O [ACROLEIN] as the molecule, how does the EC50 read?
Its EC50 is 0.8 µM.

For CCCCC[C@H](O)/C=C/[C@H]1C=CC(=O)[C@@H]1C/C=C\CCCC(=O)O [PROSTAGLANDIN A2], which EC50 is on record?
Its EC50 is 24 µM.

For C=CCSSCC=C, which EC50 is on record?
The EC50 was 125 µM.

How did the EC50 turn out when C=C(C)C1CC=C(C=O)CC1 (stereo not given) was run?
The EC50 was 41 µM.

Which EC50 does the source give for CCCCC[C@H](O)/C=C/[C@H]1C=CC(=O)[C@H]1C/C=C\CCCC(=O)O here?
Its EC50 is 22.4 µM.

How did the EC50 turn out when CCCCC/C=C/C=C1/C(=O)C=C[C@@H]1C/C=C\CCCC(=O)O was run?
The EC50 was 5.6 µM.

How did the EC50 turn out when C/C=C/C=O [CROTONALDEHYDE] was run?
The EC50 was 16 µM.

CC(C)CCC(=O)c1ccoc1 [PERILLAKETONE] was tested. Which EC50 did it give?
Its EC50 is 19.7 µM.

target: Transient receptor potential cation channel subfamily M member 8 (Homo sapiens, UniProt Q7Z2W7); assay: Activation of TRPM8 channel

O=C1NC(c2cccc([N+](=O)[O-])c2)=CCN1c1ccccc1O [ICILLIN] was tested. Which EC50 did it give?
The EC50 was 0.06 µM.

target: T2, Transient receptor potential cation channel subfamily A member 1; assay: Agonist activity at human TRPA1 channel in HEK293 cells assessed as increase in intracellular calcium influx by radiometric Ca2+ imaging; type: functional, cell-based

CCCCCCCC/C=C(\CCCCCCCC(=O)O)[N+](=O)[O-] [NITROLEIC ACID] was tested. Which EC50 did it give?
The EC50 was 1 µM.

target: T2, Transient receptor potential cation channel subfamily A member 1; assay: Antagonist activity at TRPA1 channel at 10 uM; type: functional

Which inhibition does the source give for CN1C(=O)c2cccc(CC(=O)Nc3nc(-c4cc(F)c(OC(F)F)c(F)c4)cs3)c2C1=O here?
Its inhibition is 99%.

Which inhibition does the source give for CN1C(=O)c2cccc(CC(=O)Nc3nc(-c4ccc(Cl)c(Cl)c4)cs3)c2C1=O here?
The inhibition was 98%.

For CN1C(=O)c2cccc(CC(=O)Nc3nc(-c4cccc(C(F)(F)F)c4)cs3)c2C1=O, which inhibition is on record?
The inhibition was 96%.

For CN1C(=O)c2cccc(CC(=O)Nc3nc(-c4ccc(Cl)cc4)cs3)c2C1=O, which inhibition is on record?
The inhibition was 93%.

Which inhibition does the source give for CN1C(=O)c2cccc(CC(=O)Nc3nc(-c4ccc(I)cc4)cs3)c2C1=O here?
Its inhibition is 95%.

target: T1, Transient receptor potential cation channel subfamily A member 1; assay: Agonist activity at rat TRPA1 channel expressed in HEK293 cells assessed as increase in intracellular calcium influx; type: functional, cell-based

CCCCCc1cc(O)c2c(c1)OC(C)(CCC=C(C)C)C=C2 (stereo not given) [CANNABICHROMENE] was tested. Which EC50 did it give?
Its EC50 is 0.06 µM.

target: T2, Transient receptor potential cation channel subfamily A member 1; assay: Antagonist activity at TRPA1 channel; type: functional

For CN1C(=O)c2cccc(CC(=O)Nc3nc(-c4ccc(Cl)c(Cl)c4)cs3)c2C1=O, which IC50 is on record?
The IC50 was 0.25 µM.

CN1C(=O)c2cccc(CC(=O)Nc3nc(-c4cccc(C(F)(F)F)c4)cs3)c2C1=O was tested. Which IC50 did it give?
The IC50 was 0.5 µM.

How did the IC50 turn out when CN1C(=O)c2cccc(CC(=O)Nc3nc(-c4ccc(Cl)cc4)cs3)c2C1=O was run?
Its IC50 is 0.5 µM.

For CN1C(=O)c2cccc(CC(=O)Nc3nc(-c4ccc(I)cc4)cs3)c2C1=O, which IC50 is on record?
The IC50 was < 0.25 µM.

target: Transient receptor potential cation channel subfamily V member 1 (Homo sapiens, UniProt Q8NER1); assay: Activation of TRPV1 channel
Sequence (Q8NER1 whole entry): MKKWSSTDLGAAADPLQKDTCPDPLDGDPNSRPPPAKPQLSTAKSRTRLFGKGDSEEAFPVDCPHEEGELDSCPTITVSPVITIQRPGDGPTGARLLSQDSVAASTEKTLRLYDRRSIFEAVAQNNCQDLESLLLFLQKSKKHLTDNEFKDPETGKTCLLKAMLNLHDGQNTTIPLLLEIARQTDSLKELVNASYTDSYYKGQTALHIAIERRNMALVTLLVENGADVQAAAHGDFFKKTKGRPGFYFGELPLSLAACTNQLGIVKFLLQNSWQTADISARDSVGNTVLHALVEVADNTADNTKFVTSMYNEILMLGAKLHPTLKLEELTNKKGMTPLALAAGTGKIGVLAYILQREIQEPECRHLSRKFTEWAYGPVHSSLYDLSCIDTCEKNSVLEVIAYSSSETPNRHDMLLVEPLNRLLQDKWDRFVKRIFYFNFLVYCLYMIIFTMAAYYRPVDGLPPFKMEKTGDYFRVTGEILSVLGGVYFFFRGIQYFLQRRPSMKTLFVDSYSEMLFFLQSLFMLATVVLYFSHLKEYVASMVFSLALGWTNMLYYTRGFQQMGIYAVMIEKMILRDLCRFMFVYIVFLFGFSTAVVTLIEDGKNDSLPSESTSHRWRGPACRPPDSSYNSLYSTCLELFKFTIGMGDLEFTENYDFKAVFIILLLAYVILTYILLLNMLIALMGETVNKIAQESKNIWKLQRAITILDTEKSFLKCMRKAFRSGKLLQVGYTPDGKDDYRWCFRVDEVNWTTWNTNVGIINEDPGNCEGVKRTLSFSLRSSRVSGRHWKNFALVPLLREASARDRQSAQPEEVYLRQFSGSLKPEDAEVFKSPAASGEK

With C/C=C/C=C/C=C\CC/C=C/C(=O)NCC(C)(C)O as the molecule, how does the EC50 read?
Its EC50 is 1.1 µM.

target: T3, Transient receptor potential cation channel subfamily A member 1 (Mus musculus, UniProt Q8BLA8); assay: Agonist activity at TRPA1 channel in mouse dorsal root ganglion cells assessed as increase in intracellular calcium influx by radiometric Ca2+ imaging; type: functional, tissue-based
T3 sequence (Q8BLA8 whole entry): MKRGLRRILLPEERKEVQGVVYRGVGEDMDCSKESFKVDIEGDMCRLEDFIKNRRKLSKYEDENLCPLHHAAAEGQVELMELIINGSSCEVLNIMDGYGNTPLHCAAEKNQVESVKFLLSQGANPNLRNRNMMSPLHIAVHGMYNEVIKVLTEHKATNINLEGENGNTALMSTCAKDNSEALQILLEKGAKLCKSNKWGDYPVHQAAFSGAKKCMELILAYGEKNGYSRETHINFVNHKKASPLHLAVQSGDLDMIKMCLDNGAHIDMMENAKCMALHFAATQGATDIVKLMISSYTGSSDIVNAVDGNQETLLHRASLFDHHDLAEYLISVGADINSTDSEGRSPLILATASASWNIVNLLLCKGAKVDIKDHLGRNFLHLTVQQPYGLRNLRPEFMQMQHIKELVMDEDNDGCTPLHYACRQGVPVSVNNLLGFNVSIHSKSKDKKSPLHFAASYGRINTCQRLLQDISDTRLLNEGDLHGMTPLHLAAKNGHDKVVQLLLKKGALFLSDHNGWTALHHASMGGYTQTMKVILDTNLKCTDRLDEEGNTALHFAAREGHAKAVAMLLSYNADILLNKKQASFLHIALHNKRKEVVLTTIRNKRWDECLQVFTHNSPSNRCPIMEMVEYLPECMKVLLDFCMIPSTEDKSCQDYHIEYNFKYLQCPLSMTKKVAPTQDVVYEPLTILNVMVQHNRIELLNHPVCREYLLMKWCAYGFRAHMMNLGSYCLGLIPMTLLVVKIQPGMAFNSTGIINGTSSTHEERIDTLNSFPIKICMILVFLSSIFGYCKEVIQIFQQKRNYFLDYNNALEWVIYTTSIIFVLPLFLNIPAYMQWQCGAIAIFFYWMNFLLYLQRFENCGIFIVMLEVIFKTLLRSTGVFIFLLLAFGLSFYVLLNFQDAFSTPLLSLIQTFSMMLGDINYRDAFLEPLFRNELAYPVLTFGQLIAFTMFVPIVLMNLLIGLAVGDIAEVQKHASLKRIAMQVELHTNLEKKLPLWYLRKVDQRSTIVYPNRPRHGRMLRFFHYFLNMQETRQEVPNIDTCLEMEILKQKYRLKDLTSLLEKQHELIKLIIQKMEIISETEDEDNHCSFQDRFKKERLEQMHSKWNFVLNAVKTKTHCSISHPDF

How did the EC50 turn out when CC1(C)C[C@H]2C=C(C=O)[C@]3(C=O)C[C@]3(C)[C@H]2C1 [ISOVELLERAL] was run?
Its EC50 is 130 µM.

target: T2, Transient receptor potential cation channel subfamily A member 1; assay: Antagonist activity at TRPA1 channel at 1 uM; type: functional

How did the inhibition turn out when CN1C(=O)c2cccc(CC(=O)Nc3nc(-c4cc(F)c(OC(F)F)c(F)c4)cs3)c2C1=O was run?
The inhibition was 92%.

How did the inhibition turn out when CN1C(=O)c2cccc(CC(=O)Nc3nc(-c4ccc(Cl)c(Cl)c4)cs3)c2C1=O was run?
Its inhibition is 86%.

How did the inhibition turn out when CN1C(=O)c2cccc(CC(=O)Nc3nc(-c4cccc(C(F)(F)F)c4)cs3)c2C1=O was run?
Its inhibition is 60%.

CN1C(=O)c2cccc(CC(=O)Nc3nc(-c4ccc(Cl)cc4)cs3)c2C1=O was tested. Which inhibition did it give?
The inhibition was 39%.

With CN1C(=O)c2cccc(CC(=O)Nc3nc(-c4ccc(I)cc4)cs3)c2C1=O as the molecule, how does the inhibition read?
The inhibition was 76%.

target: T2, Transient receptor potential cation channel subfamily A member 1; assay: Agonist activity at human TRPA1 channel expressed in CHO cells assessed as increase in intracellular calcium levels; type: functional, cell-based

C=CCSSCC=C was tested. Which EC50 did it give?
Its EC50 is 7.55 µM.

target: T3, Transient receptor potential cation channel subfamily A member 1; assay: Agonist activity at mouse TRPA1 channel expressed in HEK293 cells assessed as increase in intracellular calcium influx; type: functional, cell-based

With CC1(C)C[C@H]2C=C(C=O)[C@]3(C=O)C[C@]3(C)[C@H]2C1 [ISOVELLERAL] as the molecule, how does the EC50 read?
Its EC50 is 2.58 µM.
